Test results published in ChEMBL document CHEMBL4706706, “Structure-activity relationship and mechanistic studies for a series of cinnamyl hydroxamate histone deacetylase inhibitors” (Bioorg Med Chem, 2021).
Calls of active or inactive are those of the source. The rule behind the calls is not given here.

What was measured:
[1] = tested on: MCF7; experiment: Cytotoxicity against human MCF7 cells assessed as reduction in cell viability measured after 72 hrs by MTT assay; format: functional, cell-based; settings: MCF7, 72 h
[2] = tested on: Jurkat; experiment: Cytotoxicity against human Jurkat cells assessed as reduction in cell viability measured after 72 hrs by MTT assay; format: functional, cell-based
[3] = tested on: HCT-116; experiment: Cytotoxicity against human HCT-116 cells assessed as reduction in cell viability measured after 72 hrs by MTT assay; format: functional, cell-based; settings: HCT-116, 72 h
[4] = tested on: NAMALVA; experiment: Cytotoxicity against human NAMALVA cells assessed as reduction in cell viability measured after 72 hrs by MTT assay; format: functional, cell-based
[5] = Selectivity ratio of IC50 for human HCT-116 cells to IC50 for human Jurkat cells; format: functional
[6] = target: T1, Protein deacetylase HDAC6 (Homo sapiens) (UniProt Q9UBN7); experiment: Inhibition of HDAC6 in human NAMALVA cells assessed as increase in acetylated alpha-tubulin expression at IC50 measured after 48 hrs by Western blot analysis; format: cell-based
T1 sequence (whole entry): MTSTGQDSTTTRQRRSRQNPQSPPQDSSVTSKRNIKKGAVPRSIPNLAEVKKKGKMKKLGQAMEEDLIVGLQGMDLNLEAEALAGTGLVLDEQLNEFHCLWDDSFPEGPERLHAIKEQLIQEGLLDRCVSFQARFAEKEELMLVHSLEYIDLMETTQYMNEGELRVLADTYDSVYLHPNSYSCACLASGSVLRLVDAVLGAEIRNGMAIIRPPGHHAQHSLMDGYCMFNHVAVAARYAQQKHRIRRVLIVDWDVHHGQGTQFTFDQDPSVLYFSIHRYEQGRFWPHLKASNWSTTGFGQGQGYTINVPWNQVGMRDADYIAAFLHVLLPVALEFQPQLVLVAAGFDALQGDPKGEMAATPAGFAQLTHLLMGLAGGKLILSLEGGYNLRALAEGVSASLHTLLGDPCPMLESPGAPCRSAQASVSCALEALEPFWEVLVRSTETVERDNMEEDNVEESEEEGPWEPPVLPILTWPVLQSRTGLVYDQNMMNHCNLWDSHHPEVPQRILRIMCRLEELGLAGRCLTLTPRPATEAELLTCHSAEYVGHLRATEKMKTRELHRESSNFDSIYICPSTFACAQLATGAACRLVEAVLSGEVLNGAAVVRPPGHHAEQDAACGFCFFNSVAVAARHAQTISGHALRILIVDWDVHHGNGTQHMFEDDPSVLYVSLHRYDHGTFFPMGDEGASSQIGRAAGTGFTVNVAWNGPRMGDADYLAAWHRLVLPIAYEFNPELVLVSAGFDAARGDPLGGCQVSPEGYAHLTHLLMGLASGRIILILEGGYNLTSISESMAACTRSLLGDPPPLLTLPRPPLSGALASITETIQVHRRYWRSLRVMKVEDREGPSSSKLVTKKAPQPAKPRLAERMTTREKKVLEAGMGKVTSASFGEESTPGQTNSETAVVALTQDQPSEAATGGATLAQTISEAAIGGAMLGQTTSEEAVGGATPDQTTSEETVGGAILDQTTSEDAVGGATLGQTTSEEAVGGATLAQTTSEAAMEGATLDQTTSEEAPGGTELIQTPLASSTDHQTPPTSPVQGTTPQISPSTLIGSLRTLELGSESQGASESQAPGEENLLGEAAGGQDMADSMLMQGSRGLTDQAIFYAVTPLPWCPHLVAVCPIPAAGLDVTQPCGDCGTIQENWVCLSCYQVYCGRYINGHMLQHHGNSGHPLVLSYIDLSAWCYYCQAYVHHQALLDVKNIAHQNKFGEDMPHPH

[7] = tested on: Jurkat; experiment: Effect on phosphoserine expression in human Jurkat cells at IC50 measured after 48 hrs by Western blot analysis; format: functional, cell-based
[8] = tested on: Jurkat; experiment: Induction of apoptosis in human Jurkat cells assessed as late apoptotic cells at 0.5 times IC50 measured after 48 hrs by Annexin V-FITC/7AAD staining based flow cytometry (reference value: 6.77%); format: functional
[9] = tested on: Jurkat; experiment: Induction of apoptosis in human Jurkat cells assessed as necrotic cells at 0.5 times IC50 measured after 48 hrs by Annexin V-FITC/7AAD staining based flow cytometry (reference value: 0.23%); format: functional
[10] = tested on: Jurkat; experiment: Cytotoxicity against human Jurkat cells assessed as reduction in cell viability measured after 24 hrs MTT assay; format: functional, cell-based
[11] = Cytotoxicity against human HS5 cells assessed as reduction in cell viability measured after 72 hrs by MTT assay; format: ADME, cell-based; settings: HS5, 72 h
[12] = Selectivity ratio of IC50 for human HCT-116 cells to IC50 for human NAMALVA cells; format: functional
[13] = tested on: Jurkat; experiment: Induction of apoptosis in human Jurkat cells assessed as early apoptotic cells at 0.5 times IC50 measured after 48 hrs by Annexin V-FITC/7AAD staining based flow cytometry (reference value: 6.05%); format: functional
[14] = tested on: NAMALVA; experiment: Effect on phosphoserine expression in human NAMALVA cells at IC50 measured after 48 hrs by Western blot analysis; format: functional, cell-based
[15] = tested on: Jurkat; experiment: Induction of apoptosis in human Jurkat cells assessed as viable cells at 0.5 times IC50 measured after 48 hrs by Annexin V-FITC/7AAD staining based flow cytometry (reference value: 85.2%); format: functional
[16] = tested on: NAMALVA; experiment: Induction of apoptosis in human NAMALVA cells assessed as early apoptotic cells at 0.5 times IC50 measured after 48 hrs by Annexin V-FITC/7AAD staining based flow cytometry (reference value: 5.07%); format: functional
[17] = tested on: Jurkat; experiment: Cytotoxicity against human Jurkat cells assessed as reduction in cell viability measured after 48 hrs MTT assay; format: functional, cell-based
[18] = tested on: NAMALVA; experiment: Induction of apoptosis in human NAMALVA cells assessed as late apoptotic cells at 0.5 times IC50 measured after 48 hrs by Annexin V-FITC/7AAD staining based flow cytometry (reference value: 3.52%); format: functional
[19] = tested on: Jurkat; experiment: Cytotoxicity against human Jurkat cells assessed as reduction in cell viability MTT assay; format: functional, cell-based; settings: time 24-72 hrs, TDE = time-dependent effect
Method in brief: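 Jurkat cells (2 × 10^4/well) in RPMI with 10% FBS and 1% penicillin–streptomycin, exposed 24, 48 and 72 h to compound (0.0032–50 μM); 1% DMSO as negative control. MTT at 0.5 mg/mL final for 3 h, formazan dissolved in 0.1 N HCl/isopropanol. IC50 with 95% confidence intervals from sigmoidal nonlinear regression; mean ± SEM.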

[20] = tested on: NAMALVA; experiment: Induction of apoptosis in human NAMALVA cells assessed as necrotic cells at 0.5 times IC50 measured after 48 hrs by Annexin V-FITC/7AAD staining based flow cytometry (reference value: 1.05%); format: functional
[21] = tested on: NAMALVA; experiment: Induction of apoptosis in human NAMALVA cells assessed as viable cells at 0.5 times IC50 measured after 48 hrs by Annexin V-FITC/7AAD staining based flow cytometry (reference value: 90.4%); format: functional
[22] = tested on: NAMALVA; experiment: Effect on phosphotyrosine expression in human NAMALVA cells at IC50 measured after 48 hrs by Western blot analysis; format: functional, cell-based
[23] = Selectivity index, ratio of IC50 for human HS5 cells to IC50 for human NAMALVA cells
[24] = target: T1, Protein deacetylase HDAC6 (Homo sapiens); experiment: Inhibition of HDAC6 in human Jurkat cells assessed as increase in acetylated alpha-tubulin expression at IC50 measured after 48 hrs by Western blot analysis; format: cell-based
[25] = tested on: Jurkat; experiment: Effect on phosphotyrosine expression in human Jurkat cells at IC50 measured after 48 hrs by Western blot analysis; format: functional, cell-based
[26] = target: T2, Histone deacetylase (Homo sapiens) (UniProt Q13547+O15379+Q9UBN7+Q92769+Q9UQL6+Q8WUI4+Q9BY41+Q96DB2+P56524+Q9UKV0+Q969S8); experiment: Inhibition of HDAC in human Jurkat cells assessed as increase in gammaH2AX expression at IC50 measured after 48 hrs by Western blot analysis; format: cell-based
[27] = Selectivity index, ratio of IC50 for human HS5 cells to IC50 for human Jurkat cells
[28] = tested on: Jurkat; experiment: Cytotoxicity against human Jurkat cells assessed as reduction in cell proliferation at IC50 measured after 48 hrs by Ki-67 staining based fluorescence assay; format: functional
Method in brief: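 Ki-67 stained per kit instructions; mean fluorescence intensity by flow cytometry, normalized to untreated cells; at least three independent experiments, ANOVA with Bonferroni post-test.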

[29] = target: T2, Histone deacetylase (Homo sapiens); experiment: Inhibition of HDAC in human NAMALVA cells assessed as increase in gammaH2AX expression at IC50 measured after 48 hrs by Western blot analysis; format: cell-based
[30] = target: T2, Histone deacetylase (Homo sapiens); experiment: Inhibition of HDAC in human HeLa cell nuclear extracts at 100 uM relative to control; format: subcellular; settings: Nucleus
Method in brief: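 Total HDAC activity measured with HeLa nuclear extract as enzyme source; single dose of 100 µM run in duplicate.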

[31] = target: T3, Protein deacetylase HDAC6 (Homo sapiens, UniProt Q9UBN7); experiment: Inhibition of recombinant human full-length N-terminal GST-tagged HDAC6 (1 to 1215 residues) expressed in baculovirus infected Sf9 insect cells using RHKK(Ac)AMC as substrate preincubated for 5 to 10 mins followed by substrate addition and measured after 2 hrs by fluorescence assay
T3 sequence (Q9UBN7 whole entry): T1 sequence (whole entry)

inhibition [6] | SMILES | IC50 [1] [nM] | IC50 [2] [nM] | IC50 [3] [nM] | IC50 [4] [nM] | inhibition [7] | Activity [8] [%] | Activity [9] [%] | IC50 [10] [nM] | IC50 [11] [nM] | Activity [13] [%] | inhibition [14] | Activity [15] [%] | Activity [16] [%] | IC50 [17] [nM] | Activity [18] [%] | Activity [19] | Activity [20] [%] | Activity [21] [%] | inhibition [22] | also measured
 | O=C(CCc1ccc(NC(=O)Nc2ccc([N+](=O)[O-])cc2)cc1)NO | > 50000 | 810 | 6370 | 2500 |  |  |  |  |  |  |  |  |  |  |  |  |  |  |  | 
Active | COc1ccc(NC(=O)Nc2ccc(/C=C/C(=O)NO)cc2)cc1 | > 50000 | 110 | 11900 | 460 | inactive | 7.77 | 0.39 | 1800 | 3000 | 9.66 | inactive | 82.2 | 10.2 | 700 | 5.42 | Tde | 1.46 | 82.9 | inactive | Ratio IC50 [5]: 108; Ratio IC50 [12]: 26; Ratio IC50 [23]: 7; inhibition [24]: Active; inhibition [25]: inactive; inhibition [26]: Active; Ratio IC50 [27]: 27; Activity [28]: Active; inhibition [29]: Active
 | COc1cccc2c1C(=O)c1c(O)c3c(c(O)c1C2=O)C[C@@](O)(C(=O)CO)C[C@@H]3O[C@H]1C[C@H](N)[C@H](O)[C@H](C)O1 [DOXORUBICIN] | 1900 | 50 |  | 90 |  |  |  | 700 | 150 |  |  |  |  | 200 |  |  |  |  |  | 
 | COc1ccc(NC(=O)Nc2ccc(C(=O)NO)cc2)cc1 | > 50000 | 8030 | 22300 | 4790 |  |  |  |  |  |  |  |  |  |  |  |  |  |  |  | 
Active | O=C(/C=C/c1ccc(NC(=O)Nc2ccc(Cl)cc2)cc1)NO | > 50000 | 40 | 29900 | 200 | inactive | 4.28 | 0.28 | 2600 | 1700 | 7.92 | inactive | 88.4 | 17.9 | 600 | 8.85 | Tde | 0.68 | 72.5 | inactive | inhibition [30]: 93%; IC50 [31]: 8.1 nM; inhibition [24]: Active; inhibition [25]: inactive; inhibition [26]: Active; Activity [28]: Active; inhibition [29]: Active
Active | O=C(/C=C/c1ccc(NC(=O)Nc2ccccc2)cc1)NO | > 50000 | 160 | 6490 | 300 | inactive | 4.39 | 0.31 | 2700 | 1000 | 7.03 | inactive | 87.4 | 12.4 | 1200 | 5.2 | Tde | 1.05 | 81.4 | inactive | Ratio IC50 [5]: 41; Ratio IC50 [12]: 22; Ratio IC50 [23]: 3; inhibition [24]: Active; inhibition [25]: inactive; inhibition [26]: Active; Ratio IC50 [27]: 6; Activity [28]: Active; inhibition [29]: Active
 | O=C(Nc1ccccc1)Nc1ccc(C(=O)NO)cc1 | > 50000 | 2500 | 14700 | 530 |  |  |  |  |  |  |  |  |  |  |  |  |  |  |  | 
 | O=C(CCc1ccc(NC(=O)Nc2ccccc2)cc1)NO | > 50000 | 1590 | 16200 | 780 |  |  |  |  |  |  |  |  |  |  |  |  |  |  |  | 
Active | O=C(/C=C/c1ccc(NC(=O)Nc2ccc([N+](=O)[O-])cc2)cc1)NO | > 50000 | 90 | 12600 | 580 | inactive | 7.03 | 0.18 | 2700 | 3000 | 5.74 | inactive | 87.1 | 10.1 | 700 | 5.89 | Tde | 1.2 | 82.8 | inactive | Ratio IC50 [5]: 140; Ratio IC50 [12]: 22; Ratio IC50 [23]: 5; inhibition [24]: Active; inhibition [25]: inactive; inhibition [26]: Active; Ratio IC50 [27]: 33; Activity [28]: Active; inhibition [29]: Active
 | O=C(Nc1ccc(C(=O)NO)cc1)Nc1ccc([N+](=O)[O-])cc1 | > 50000 | 12600 | 28400 | 13200 |  |  |  |  |  |  |  |  |  |  |  |  |  |  |  | 
 | COc1ccc(NC(=O)Nc2ccc(CCC(=O)NO)cc2)cc1 | > 50000 | 2800 | 31000 | 1990 |  |  |  |  |  |  |  |  |  |  |  |  |  |  |  | 
